Results published in ChEMBL document CHEMBL4028912, “Novel Aryl Substituted Pyrazoles as Small Molecule Inhibitors of Cytochrome P450 CYP121A1: Synthesis and Antimycobacterial Evaluation” (J Med Chem, 2017).
Converted amounts (≈) assume the structure as drawn. The source made the active and inactive calls. The rule behind the calls is not given here.

How the values were obtained:
[1] = Binding affinity to Mycobacterium tuberculosis CYP121A1 expressed in Escherichia coli TG1 (DE3) by UV-visible scanning spectrophotometric analysis
Summary of the method: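 Purified CYP121A1 (typically 3–5 μM) in 100 mM KPi, 200 mM KCl, pH 7.85, 0.004% Triton X-100, at 28 °C. Ligand added stepwise from DMSO stocks until no further spectral change. ΔAmax (peak minus trough of difference spectra) was plotted against [ligand] and fitted to a hyperbolic or Hill equation. Triplicate titrations were run and Kd was averaged.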

[2] = test system: Mycobacterium tuberculosis; test: Binding affinity to Mycobacterium tuberculosis CYP121A1 expressed in Escherichia coli TG1 (DE3) assessed as Soret peak shift by UV-visible scanning spectrophotometric analysis
Summary of the method: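 Purified CYP121A1 (typically 3–5 μM) titrated at 28 °C in 100 mM KPi, 200 mM KCl, pH 7.85, 0.004% Triton X-100. Ligand added stepwise from DMSO stocks until saturation. Spectra 250–800 nm were recorded. Soret shift was judged from the difference spectra, with a red shift taken as type II.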

[3] = test system: Mycobacterium tuberculosis; test: Antimycobacterial activity against Mycobacterium tuberculosis H37Rv after 7 days by resazurin microtiter assay; type: functional; conditions: 168 h
Summary of the method: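 M. tuberculosis H37Rv grown in 7H9 with 10% OADC at 37 °C to mid-log (OD600 0.4–0.6). Inoculum adjusted to McFarland no. 1, diluted 1:20. Compounds from DMSO stocks, final 0.39–100 μg/mL; rifampicin 0.004–1 μg/mL as control. After 7 days at 37 °C, 0.01% resazurin added, read 24 h later by fluorescence (530/590 nm). MIC = lowest concentration giving 90% inhibition.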

Structure (SMILES) | Kd [1] | Activity [2] | MIC90 [3]
COc1ccc(-c2nn(-c3ccccc3)cc2C(=O)NCCn2ccnc2)cc1 | 314 µM | 416 to 418 nm | 100 µg/mL (≈ 258 µM)
Ic1ccc(-c2nn(-c3ccccc3)cc2Cn2ccnc2)cc1 | 13.6 µM | 416 to 422 nm | 6.25 µg/mL (≈ 14.7 µM)
Fc1ccc(-c2nn(-c3ccccc3)cc2Cn2cncn2)cc1 | 35.6 µM | 416 to 423 nm | 25 µg/mL (≈ 78.3 µM)
O=C(NCCn1ccnc1)c1cn(-c2ccccc2)nc1-c1ccc(F)cc1 |  | inactive | > 100 µg/mL
Cc1ccc(-c2nn(-c3ccccc3)cc2Cn2ccnc2)cc1 | 5.36 µM | 416 to 422 nm | 12.5 µg/mL (≈ 39.8 µM)
Fc1ccc(-c2nn(-c3ccccc3)cc2Cn2ccnc2)cc1 | 4.16 µM | 416 to 424 nm | 25 µg/mL (≈ 78.5 µM)
O=C(NCCn1ccnc1)c1cn(-c2ccccc2)nc1-c1ccccc1 | 394 µM | 416 to 418 nm | > 100 µg/mL
Clc1ccc(-c2nn(-c3ccccc3)cc2Cn2cncn2)cc1 | 83.8 µM | 416 to 421 nm | 25 µg/mL (≈ 74.4 µM)
Ic1ccc(-c2nn(-c3ccccc3)cc2Cn2cncn2)cc1 |  | inactive | 50 µg/mL (≈ 117 µM)
Clc1ccc(-c2nn(-c3ccccc3)cc2Cn2ccnc2)cc1 | 7.42 µM | 416 to 422 nm | 12.5 µg/mL (≈ 37.3 µM)
Brc1ccc(-c2nn(-c3ccccc3)cc2Cn2cncn2)cc1 | 193 µM | 416 to 418 nm | 25 µg/mL (≈ 65.7 µM)
O=C(NCCn1ccnc1)c1cn(-c2ccccc2)nc1-c1ccc(Cl)cc1 |  | inactive | > 100 µg/mL
OC(Cn1cncn1)(Cn1cncn1)c1ccc(F)cc1F [FLUCONAZOLE] |  |  | > 100 µg/mL
N#Cc1ccc(-c2nn(-c3ccccc3)cc2Cn2cncn2)cc1 |  | inactive | > 100 µg/mL
Cc1ccc(-c2nn(-c3ccccc3)cc2Cn2cncn2)cc1 | 187 µM | 416 to 418 nm | > 100 µg/mL
Brc1ccc(-c2nn(-c3ccccc3)cc2Cn2ccnc2)cc1 | 19.5 µM | 416 to 420 nm | 6.25 µg/mL (≈ 16.5 µM)
Clc1ccccc1C(c1ccccc1)(c1ccccc1)n1ccnc1 [CLOTRIMAZOLE] |  |  | 20 µg/mL (≈ 58 µM)
N#Cc1ccc(-c2nn(-c3ccccc3)cc2Cn2ccnc2)cc1 | 45.9 µM | 416 to 418 nm | 100 µg/mL (≈ 307 µM)
Cc1ccc(-c2nn(-c3ccccc3)cc2C(=O)NCCn2ccnc2)cc1 | 290 µM | 416 to 418 nm | > 100 µg/mL
c1ccc(-c2nn(-c3ccccc3)cc2Cn2ccnc2)cc1 | 2.63 µM | 416 to 424 nm | 12.5 µg/mL (≈ 41.6 µM)
c1ccc(-c2nn(-c3ccccc3)cc2Cn2cncn2)cc1 | 73.5 µM | 416 to 422 nm | 50 µg/mL (≈ 166 µM)
COc1ccc(-c2nn(-c3ccccc3)cc2Cn2ccnc2)cc1 | 11.4 µM | 416 to 421 nm | 25 µg/mL (≈ 75.7 µM)
COc1ccc(-c2nn(-c3ccccc3)cc2Cn2cncn2)cc1 | 96.5 µM | 416 to 420 nm | 25 µg/mL (≈ 75.4 µM)
